Values after ≈ are worked out from the molar mass of the structure shown.
How the values were obtained:
bacterial membranes = test: SYTOX uptake assay; format: cell-based; conditions: SYTOX fluorescence; positive control 12,3,2,3,12
Method in brief: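 All synthetic test compounds were run in a SYTOX uptake assay for membrane damage in S. aureus cells. Uptake was scored qualitatively as positive or negative.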

S. aureus = test: minimum inhibitory concentration; format: cell-based, Staphylococcus aureus
Method in brief: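 Each synthetic test compound was tested against S. aureus SH1000, with USA300 and ATCC33591 as additional strains. MIC was read in both iron-rich medium (IRM) and iron-depleted medium (IDM), and values are given in μM. Vancomycin was the positive control run in parallel.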

SMILES	membrane disruption (SYTOX uptake) (bacterial membranes)	MIC against S. aureus (S. aureus) [µM]
CCC(=O)[C@H](C)C[C@@H](C)C[C@H](C)CC[C@@H](O)C[C@@H](O)[C@@H](CC(C)C)[C@@H](O)c1cc(O)cc(O)c1 [Baulamycin A, baulamycin A]	tested positive for membrane disruption	
CC(=O)[C@H](C)C[C@@H](C)C[C@H](C)CC[C@@H](O)C[C@@H](O)[C@@H](CC(C)C)[C@@H](O)c1cc(O)cc(O)c1 [Baulamycin B, baulamycin B]	exception	500 (≈ 233 µg/mL)
